An excerpt weighted towards active compounds, which were near 5.7% of everything screened.
Calb FLC: C. albicans growth modulation with fluconazole | C. albicans CaCi-2 (fluconazole-resistant clinical isolate) + fluconazole, Alamar Blue growth, 48 h | growth inhibition, % (no concentration beside the values) | 0.57% of 300,000 active | AID 1979;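 active = growth inhibition above about 58% in most replicates, limit read from the data, passing the limit was not always enough; inconclusive = exactly half the replicates above a set limit; inactive = most replicates below a set limit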;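 note: all wells also contain fluconazole at 8 µg/ml as a sub-toxic cotreatment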
SKKanGAS inh: inhibitors of SKKanGAS S. pyogenes growth in kanamycin (SK-promoter or general growth effect); inhibition, % at 7.5 µM; 1.3% of 300,000 active; BacTiter-Glo, 6 h;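 active = mean replicate score, as percent of positive control median, at least 50; inconclusive = mean below 50 but one replicate at or above 50; inactive = mean and every replicate below 50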;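 note: strain carries kanamycin resistance gene driven by streptokinase promoter and grows in 40 µg/ml kanamycin; loss of luminescence reflects streptokinase promoter inhibition or plain growth inhibition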
CSC inhib: cancer stem cell inhibition; cancer stem cell-like cells viability, luminescence; 1.1% of 300,000 active; inhibition, % at 7.5 µM; in the data active = inhibition above about 75%; inconclusive = no clear call, values can overlap the other calls; tested in HMLE shEcad cells
Mdm2-MdmX inh: human Mdm2/MdmX binding inhibition; SaOS-2 split-luciferase Mdm2/MdmX complementation, luminescence; inhibition, % at 8 µM; 3% of 330,000 active;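 active = inhibition of at least 50% at 8 µM in the primary screen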
T cruzi repl: T. cruzi replication inhibition; T. cruzi beta-gal in NIH3T3, luminescence, 90 h; inhibition, % (concentration not given with the values); 1.4% of 300,000 active; AID 1885;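 active = mean inhibition across valid replicates above about 55%, limit read from the data; inconclusive = mean below that limit but half or more replicates reach it; inactive = mean below it, under half of replicates reach it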;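 note: signal also drops with host cell toxicity which is not excluded here; higher percent means less beta-gal luminescence so fewer parasites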
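System: mouse NIH/3T3 fibroblasts infected with β-gal-expressing T. cruzi Tulahuen C4 / Input: NIH/3T3 cells, 5,000 per well / Buffer or medium: Low-serum DMEM with 2% FBS / Probe or stimulus: 5000 reporter trypomastigotes per well / Schedule: ≥90 h infection period, 3 h prior cell attachment / Measured by: GalScreen luminescence, 60 min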
Beta apoptosis: blocks beta cell apoptosis; INS-1E cytokine-induced death, ATP luminescence, 48 h; percent of positive-control rescue, neutral wells zero; protection from apoptosis, % (test concentration not listed); 0.8% of 300,000 active;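 active = Every replicate reaches about 75%, or at least half do and their mean reaches it too, limit read from the data; inconclusive = At least half of replicates reach the limit but their mean does not; inactive = Under half of replicates reach the limit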;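 note: higher means more ATP so stronger rescue from cytokine killing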
Each line names hits and unclear results; the compound was inactive in the other large screens.

O=C1C2CC=CCC2C(=O)N1c1ccc(NCCc2ccccc2)c([N+](=O)[O-])c1 (stereo not given)	CSC inhib 80.0
O=C(CCCn1cnc([N+](=O)[O-])n1)Nc1cccc(O)c1	none (no result: Beta apoptosis)
COc1ccc(NS(=O)(=O)c2cc(-c3cnc(C4CC4)o3)ccc2C)cc1	CSC inhib 79.9
OC(COc1ccc(F)cc1Cl)CN1CCC(Cc2ccccc2)CC1 (stereo not given)	T cruzi repl 63
CC(C)Cc1ccc(CN2CCCC(NC(=O)c3nn(C)c(=O)c4ccccc34)C2)cc1 (stereo not given)	T cruzi repl 60.4 (no result: CSC inhib, Beta apoptosis)
Cc1ccc2nc(-c3cccc(-c4cccc(Cl)c4)c3)c(NCc3ccccc3)n2c1	CSC inhib inconclusive, Beta apoptosis 94.3
Cc1ccc(C)c(N2CCN(CC(=O)Nc3ccc([N+](=O)[O-])cc3C(=O)Nc3ccccc3F)CC2)c1	T cruzi repl 71
C=CCc1ccccc1OCC(=O)NNC(=S)NCc1ccccc1	none
CCOC(=O)N1CCN(c2ncnc3c2[nH]c2ccc(F)cc23)CC1	Beta apoptosis 76.1
CCOc1ccc(CNc2ccc(N3CCCC3)cc2)cc1	Beta apoptosis 109
Cc1ccc(C(=O)NC(=S)NNC(=O)c2cccc([N+](=O)[O-])c2)cc1	SKKanGAS inh 74.0
CCCCCCCCNCCS(=O)(=O)NN1CCOCC1	none (no result: Calb FLC, SKKanGAS inh, CSC inhib, T cruzi repl, Beta apoptosis)
O=C(Nc1ccc(Cl)c(Cl)c1)N1CCSC1c1ccco1 (stereo not given)	Beta apoptosis 103
CN1CCN(NC(=O)c2cn(-c3ccccc3)nc2-c2cccc(Br)c2)CC1	T cruzi repl 56
CCOC(=O)c1c(NC(=O)C2=C(C)NC(=S)NC2c2ccccc2C(F)(F)F)sc(C)c1C (stereo not given)	T cruzi repl 62.4
O=C(NC(c1cccnc1)C(F)(F)F)c1cc(COc2ccc3c(c2)CCCC3)on1 (stereo not given)	Beta apoptosis 107
O=[N+]([O-])c1ccc(O)c2cccnc12	none
O=C(O)c1ccc(-c2nc(-c3ccccc3)c(-c3cccs3)[nH]2)cc1	none
O=[N+]([O-])c1ccc(/C=N/NC(=S)Nc2ccccc2F)o1	none
CC(C)Oc1ccccc1C1Nc2ccccc2C(=O)N1c1ccc2c(c1)OCCO2 (stereo not given)	none
Cc1ccc(C(=O)N2CCC3(CC2)Oc2ccc(Cl)cc2C(=O)C32CC(c3cccnc3)=NO2)s1 (stereo not given)	none
CCC1CCCCN1CCCNC(=O)Cn1c2ccccc2c2nc(=O)cc(C)n21 (stereo not given)	none
Cc1cc(N2C(=O)C(O)=C(C(=O)c3ccco3)C2c2ccccc2F)no1 (stereo not given)	none
O=C(CSc1nnc(COc2ccc(Cl)cc2)o1)N1CCCCC1	none
CC(C)Sc1nc2sc(-c3ccccc3)cc2c(=O)n1N	none (no result: Calb FLC, SKKanGAS inh, T cruzi repl)
CSc1ccccc1C(=O)Nc1ccc(C)cc1C	none (no result: CSC inhib)
CC1=C(C(=O)OCc2ccc3c(c2)OCO3)C(c2ccccc2OCc2ccccc2)NC(=O)N1 (stereo not given)	none
COc1cc(C)c(C(=O)CSc2nnc(CNC(=O)c3ccco3)n2C)cc1C	none
Cc1ccc(C(=O)N2CCCC(N3CCN(c4ccccc4C)CC3)C2)c(=O)[nH]1 (stereo not given)	none
CSCc1nnc(NC(=O)c2ccc(S(=O)(=O)N(C)C)cc2)o1	none
COC(=O)c1[nH]c2cc(C)ccc2c1NC(=O)CN1CCCc2ccccc21	T cruzi repl 59
CCN(CC)c1ccc(S(=O)(=O)N2CCOCC2)cc1NC(=O)COC(=O)/C=C/c1ccc(C)o1	none
COc1cccc(S(=O)(=O)NCc2ccc(C(=O)Nc3cccc(Cl)c3)cc2)c1	CSC inhib 99 (no result: T cruzi repl)
CCN1C(=O)[C@H]2[C@@H](c3ccc(-c4cccc(Cl)c4)cc3)N[C@@](Cc3ccccc3)(C(=O)OC)[C@H]2C1=O	T cruzi repl 55
CSc1ccccc1OCc1cc(C(=O)N2CCc3c(Cl)cccc3C2)no1	Beta apoptosis 79
COc1ccccc1CN1CCCC(CNC(=O)c2cccc3ccccc23)C1 (stereo not given)	T cruzi repl 60.7
CCN(C(=O)CCC(=O)N(CC)c1ccccc1)c1ccccc1	none
O=C(Nc1cccnc1Cl)c1cc(-c2ccc(O)cc2)on1	none (no result: Beta apoptosis)
Cc1ccc2ccc(C(Nc3cccc(C(F)(F)F)c3)c3cccnc3)c(O)c2n1 (stereo not given)	SKKanGAS inh 65
CCn1c(SCC(=O)Nc2nc(-c3ccc(C)cc3)cs2)nnc1-c1ccccc1O	SKKanGAS inh 55 (no result: CSC inhib)
COc1ccccc1NS(=O)(=O)c1ccc(C(=O)NCCCN2CCOCC2)cc1	none (no result: Calb FLC, SKKanGAS inh, CSC inhib, T cruzi repl, Beta apoptosis)
O=C(c1cccc(S(=O)(=O)N2CCCC2)c1)N1CCOCC1	none (no result: Calb FLC, SKKanGAS inh, CSC inhib, T cruzi repl)
COc1ccc(NC(=S)N=Nc2c(O)[nH]c3ccccc23)cc1	SKKanGAS inh 95
Cc1ccc(Cl)cc1Nc1nc(-c2sc(NC(=O)c3cccc(Cl)c3)nc2C)cs1	none
Cc1[nH]n(-c2ccccc2)c(=O)c1/C=N/N(c1ccccc1)c1ccccc1	SKKanGAS inh 78
CCOc1ccc(NC(=O)c2ccccc2O)cc1	none
COCC(C)n1c(SCc2ccc(OC)c(F)c2)nc2ccccc2c1=O (stereo not given)	T cruzi repl 59 (no result: CSC inhib, Mdm2-MdmX inh, Beta apoptosis)
COc1ccccc1NC(=O)COC(=O)c1[nH]c(=O)[nH]c(=O)c1N	none (no result: Calb FLC, SKKanGAS inh, T cruzi repl)
CCc1cc(-c2nc(N)ncc2-c2ccc(Br)cc2)c(O)cc1OC	SKKanGAS inh 63.5, CSC inhib inconclusive
COc1ccc(-c2cc3ccccc3n2CC(O)CN2CCCCC2)cc1 (stereo not given)	none
COc1ccccc1Nc1nc(NCc2ccco2)c2ccccc2n1	none
CC(=O)OCC1=C(C(=O)O)N2C(=O)C(NC(=O)c3ccc(F)cc3)C2SC1 (stereo not given)	SKKanGAS inh 90.3
C[C@H](CO)N1C[C@H](C)[C@@H](CN(C)S(=O)(=O)c2ccc(F)cc2)Oc2c(NC(=O)Cc3ccccc3)cccc2C1=O	none (no result: Calb FLC, SKKanGAS inh, CSC inhib, T cruzi repl)
COCCN(C(=O)COC(=O)C1CCC(C(C)(C)C)CC1)c1c(N)n(Cc2ccccc2)c(=O)[nH]c1=O (stereo not given)	Beta apoptosis 106
Cc1cccc(CN2CCSCC2)c1	none
O=[N+]([O-])c1ccc(/C=N/Nc2nc(N3CCCC3)nc(N3CCCC3)n2)o1	Calb FLC inconclusive, T cruzi repl 64
COc1ccc(CC(NC(C)=O)C(=O)NC2CCN(C(=O)c3ccccc3F)CC2)cc1 (stereo not given)	none
C/C(CCC12CC3CC(CC(C3)C1)C2)=N\NC(N)=S	none
O=C(NCCc1ccccn1)C1CCCN1S(=O)(=O)c1ccc(Cl)cc1 (stereo not given)	none
O=C(CN(CC1CCCO1)C(=O)CNS(=O)(=O)c1ccc(F)cc1)NCc1ccc(F)cc1 (stereo not given)	none
